What was measured:
[1] = Activity against [Ca2+]-ATPase in rabbit white skeletal muscle sarcoplasmic reticulum vesicles
[2] = organism: Oryctolagus cuniculus; experiment: Inhibition of the [Ca2+]-ATPase by coincubation of the enzyme with the Thapsigargin (activity=53.3) along with the compound at 100 nM concentration; parameters: scale not given: the % may be the effect or the level left
[3] = organism: Oryctolagus cuniculus; experiment: Inhibition of the [Ca2+]-ATPase by coincubation of the enzyme with the Thapsigargin (activity=53.3) along with the compound at 1 nM concentration; parameters: scale not given: the % may be the effect or the level left
[4] = organism: Oryctolagus cuniculus; experiment: Inhibition of the [Ca2+]-ATPase by the compound (20 nM) was determined by the decrease in rate of formation of inorganic phosphate compared to control; parameters: scale not given: the % may be the effect or the level left
Summary of the method: (§1)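 Leaky SR vesicles (5 μg/mL protein) from New Zealand white rabbit hind-leg muscle in pH 7.0 buffer: KCl 120 mM, MOPS 25 mM, EGTA 0.5 mM, CaCl2 0.44 mM, MgCl2 2 mM, A23187 1 μM. Compound added in DMSO (<1%), 5 min preincubation at 30 °C, then ATP 1 mM final. Pi read by malachite green at ≥8 time points; rate from slope.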

[5] = organism: Oryctolagus cuniculus; experiment: Inhibition of the [Ca2+]-ATPase by the compound (100 nM) was determined by the decrease in rate of formation of inorganic phosphate compared to control; parameters: scale not given: the % may be the effect or the level left
Summary of the method: as §1

[6] = organism: Oryctolagus cuniculus; experiment: Inhibition of the [Ca2+]-ATPase by coincubation of the enzyme with the Thapsigargin (activity=53.3) along with the compound at 20 nM concentration; parameters: scale not given: the % may be the effect or the level left
[7] = organism: Oryctolagus cuniculus; experiment: Inhibition of the [Ca2+]-ATPase by the compound (1 nM) was determined by the decrease in rate of formation of inorganic phosphate compared to control; parameters: scale not given: the % may be the effect or the level left
Summary of the method: as §1

[8] = organism: Oryctolagus cuniculus; experiment: Inhibition of the [Ca2+]-ATPase by the compound (5000 nM) was determined by the decrease in rate of formation of inorganic phosphate compared to control; parameters: scale not given: the % may be the effect or the level left
Summary of the method: as §1

[9] = organism: Oryctolagus cuniculus; experiment: Inhibition of the [Ca2+]-ATPase by the compound (500 nM) was determined by the decrease in rate of formation of inorganic phosphate compared to control; parameters: scale not given: the % may be the effect or the level left
Summary of the method: as §1

[10] = organism: Oryctolagus cuniculus; experiment: Inhibition of the [Ca2+]-ATPase by coincubation of the enzyme with the Thapsigargin (activity=56.5) along with the compound at 5000 nM concentration; parameters: scale not given: the % may be the effect or the level left
[11] = organism: Oryctolagus cuniculus; experiment: Inhibition of the [Ca2+]-ATPase by coincubation of the enzyme with the Thapsigargin (activity=56.5) along with the compound at 500 nM concentration; parameters: scale not given: the % may be the effect or the level left
[12] = organism: Oryctolagus cuniculus; experiment: Inhibition of the [Ca2+]-ATPase by coincubation of the enzyme with the Thapsigargin (activity=56.5) along with the compound at 100 nM concentration; parameters: scale not given: the % may be the effect or the level left
[13] = Activity against [Ca2+]-ATPase in rabbit white muscle sarcoplasmic reticulum vesicles
[14] = organism: Oryctolagus cuniculus; experiment: Inhibition of the [Ca2+]-ATPase by the compound (10000 nM) was determined by the decrease in rate of formation of inorganic phosphate compared to control; parameters: scale not given: the % may be the effect or the level left
Summary of the method: as §1

[15] = organism: Oryctolagus cuniculus; experiment: Inhibition of the [Ca2+]-ATPase by the compound (1000 nM) was determined by the decrease in rate of formation of inorganic phosphate compared to control; parameters: scale not given: the % may be the effect or the level left
Summary of the method: as §1

[16] = organism: Oryctolagus cuniculus; experiment: Inhibition of the [Ca2+]-ATPase by coincubation of the enzyme with the Thapsigargin (activity=56.7) along with the compound at 1000 nM concentration; parameters: scale not given: the % may be the effect or the level left
[17] = organism: Oryctolagus cuniculus; experiment: Inhibition of the [Ca2+]-ATPase by the compound (50000 nM) was determined by the decrease in rate of formation of inorganic phosphate compared to control; parameters: scale not given: the % may be the effect or the level left
Summary of the method: as §1

[18] = organism: Oryctolagus cuniculus; experiment: Inhibition of the [Ca2+]-ATPase by coincubation of the enzyme with the Thapsigargin (activity=56.7) along with the compound at 50000 nM concentration; parameters: scale not given: the % may be the effect or the level left
[19] = organism: Oryctolagus cuniculus; experiment: Inhibition of the [Ca2+]-ATPase by coincubation of the enzyme with the Thapsigargin (activity=56.7) along with the compound at 10000 nM concentration; parameters: scale not given: the % may be the effect or the level left
[20] = organism: Oryctolagus cuniculus; experiment: Inhibition of the [Ca2+] - ATPase by coincubation of the enzyme with the Thapsigargin (activity=53.9) along with the compound at 1 nM concentration; parameters: scale not given: the % may be the effect or the level left
[21] = organism: Oryctolagus cuniculus; experiment: Inhibition of the [Ca2+]-ATPase by coincubation of the enzyme with the Thapsigargin (activity=53.9) along with the compound at 20 nM concentration; parameters: scale not given: the % may be the effect or the level left
[22] = organism: Oryctolagus cuniculus; experiment: Inhibition of the [Ca2+]-ATPase by coincubation of the enzyme with the Thapsigargin (activity=53.9) along with the compound at 100 nM concentration; parameters: scale not given: the % may be the effect or the level left
[23] = organism: Oryctolagus cuniculus; experiment: Inhibition of the [Ca2+]-ATPase by the compound (200 nM) was determined by the decrease in rate of formation of inorganic phosphate compared to control; parameters: scale not given: the % may be the effect or the level left
Summary of the method: as §1

[24] = organism: Oryctolagus cuniculus; experiment: Inhibition of the [Ca2+]-ATPase by coincubation of the enzyme with the Thapsigargin (activity=49.4) along with the compound at 200 nM concentration; parameters: scale not given: the % may be the effect or the level left
[25] = organism: Oryctolagus cuniculus; experiment: Inhibition of the [Ca2+]-ATPase by the compound (30 nM) was determined by the decrease in rate of formation of inorganic phosphate compared to control; parameters: scale not given: the % may be the effect or the level left
Summary of the method: as §1

[26] = organism: Oryctolagus cuniculus; experiment: Inhibition of the [Ca2+]-ATPase by coincubation of the enzyme with the Thapsigargin (activity=49.4) along with the compound at 1 nM concentration; parameters: scale not given: the % may be the effect or the level left
[27] = organism: Oryctolagus cuniculus; experiment: Inhibition of the [Ca2+]-ATPase by coincubation of the enzyme with the Thapsigargin (activity=49.4) along with the compound at 30 nM concentration; parameters: scale not given: the % may be the effect or the level left

SMILES: C/C=C(/C)C(=O)O[C@H]1C(C)=C2[C@H]([C@@H]1OC(=O)CCCCCCC)[C@@](C)(OC(C)=O)C[C@H](OC(=O)CCC)[C@@]1(O)[C@H]2OC(=O)[C@@]1(C)O [THAPSIGARGIN]
- IC50 [1]: 9.6 nM

SMILES: C/C=C(/C)C(=O)O[C@H]1C(C)=C2[C@H]([C@@H]1OC(=O)CCCCC)[C@@](C)(OC(C)=O)C[C@H](OC(=O)CCC)[C@@]1(O)[C@H]2O[C@@H](O)[C@@]1(C)O.C/C=C(/C)C(=O)O[C@H]1C(C)=C2[C@H]([C@@H]1OC(=O)CCCCC)[C@@](C)(OC(C)=O)C[C@H](OC(=O)CCC)[C@@]1(O)[C@H]2O[C@H](O)[C@@]1(C)O
- IC50 [1]: 15.6 nM

SMILES: C/C=C(/C)C(=O)O[C@H]1C(C)=C2[C@H]([C@@H]1OC(=O)CCCCC)[C@@](C)(OC(C)=O)C[C@H](OC(=O)CCC)[C@@]1(O)[C@H]2O[C@H]2O[C@@H](OCC)O[C@]21C
- Control [2]: 36.8%
- Control [3]: 52.5%
- Control [4]: 98.4%
- Control [5]: 78.6%
- Control [6]: 41.6%
- IC50 [1]: 388 nM
- Control [7]: 101%

SMILES: C/C=C(/C)C(=O)O[C@H]1C(C)=C2[C@H]([C@@H]1OC(=O)CCCCC)[C@@](C)(O)C[C@H](OC(=O)CCC)[C@@]1(O)[C@H]2O[C@H]2OC(C)(C)O[C@]21C
- Control [8]: 53.7%
- Control [9]: 87%
- Control [10]: 24%
- Control [11]: 49%
- Control [5]: 97%
- Control [12]: 52.3%
- IC50 [13]: 5590 nM

SMILES: C/C=C(/C)C(=O)O[C@H]1C(C)=C2[C@H]([C@@H]1O)[C@@](C)(O)C[C@H](OC(=O)CCC)[C@@]1(O)[C@H]2O[C@H]2OC(C)(C)O[C@]21C
- Control [14]: 82.6%
- Control [15]: 98.6%
- Control [16]: 53.8%
- Control [17]: 50.9%
- Control [18]: 25.1%
- Control [19]: 43.5%
- IC50 [13]: 60600 nM

SMILES: C/C=C(/C)C(=O)O[C@H]1C(C)=C2[C@H]([C@@H]1OC(=O)CCCCC)[C@@](C)(OC(C)=O)C[C@H](OC(=O)CCC)[C@@]1(O)[C@H]2O[C@@H](OC(C)=O)[C@@]1(C)O
- IC50 [1]: 18.4 nM

SMILES: C/C=C(/C)C(=O)O[C@H]1C(C)=C2[C@H]([C@@H]1OC(=O)CCCCC)[C@@](C)(OC(C)=O)C[C@H](OC(=O)CCC)[C@@]1(O)[C@H]2O[C@H]2O[C@H](OCC)O[C@]21C
- IC50 [1]: 24.1 nM

SMILES: C/C=C(/C)C(=O)O[C@H]1C(C)=C2[C@H]([C@@H]1OC(=O)CCCCC)[C@@](C)(OC(C)=O)C[C@H](OC(=O)CCC)[C@@]1(O)[C@H]2OC(=O)[C@@]1(C)O
- IC50 [1]: 9.8 nM

SMILES: C/C=C(/C)C(=O)O[C@H]1C(C)=C2[C@H]([C@@H]1OC(=O)CCCCC)[C@@](C)(OC(C)=O)C[C@H](OC(=O)CCC)[C@@]1(O)[C@H]2O[C@H](OCC)[C@@]1(C)O
- IC50 [1]: 11.2 nM

SMILES: C/C=C(/C)C(=O)O[C@H]1C(C)=C2[C@H]([C@@H]1OC(=O)CCCCC)[C@@](C)(OC(C)=O)C[C@H](OC(=O)CCC)[C@@]1(O)[C@H]2O[C@H]2OC(C)(C)O[C@]21C
- Control [4]: 81.2%
- Control [20]: 55.7%
- Control [5]: 66.6%
- IC50 [1]: 157 nM
- Control [7]: 100%
- Control [21]: 49.3%
- Control [22]: 34.7%

SMILES: C/C=C(/C)C(=O)O[C@H]1C(C)=C2[C@H]([C@@H]1OC(=O)CCCCCCC)[C@@](C)(O)C[C@H](OC(=O)CCCCCCC)[C@@]1(O)[C@H]2OC(O)[C@@]1(C)O (some centres not stated)
- Control [23]: 21.9%
- Control [24]: 16.2%
- Control [25]: 68.9%
- IC50 [1]: 120 nM
- Control [26]: 51.1%
- Control [7]: 98.4%
- Control [27]: 34.6%

SMILES: C/C=C(/C)C(=O)O[C@H]1C(C)=C2[C@H]([C@@H]1OC(=O)CCCCC)[C@@](C)(OC(C)=O)C[C@H](OC(=O)CCC)[C@@]1(O)[C@H]2O[C@H]2O[C@]21C
- IC50 [1]: 51.7 nM

Source: ChEMBL document CHEMBL1128581, “Structure-activity relationships of analogues of thapsigargin modified at O-11 and O-12” (J Med Chem, 1995)
